ChEMBL document CHEMBL5653623 (J Pharmacol Exp Ther, 2015)
Calls of active or inactive are those of the source. The rule behind the calls is not given here.

Key:
[1] = Unbound fraction in C57Bl/6 mouse plasma; type: ADME, cell-free
Procedure, shortened: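 Plasma and brain binding were determined by equilibrium dialysis at 1 μM.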

[2] = system: Mus musculus; assay: Effect on behavioral changes in 14 weeks old MitoPark mouse striatum assessed as HVA level at 30 mg/kg/day by HPLC analysis; type: functional
Procedure, shortened: (§1)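 Striatum from MitoPark mice on diet targeting 30 mg/kg/day or vehicle diet (wild-type littermate controls) was homogenized by sonication in 0.1 M acid at 0.1 g/mL. Samples were held 60 min at 4 °C and centrifuged. Dopamine, DOPAC and HVA were measured by HPLC with electrochemical detection against a 3,4-DHBA internal standard and standard curves. Mean ± SEM.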

[3] = biological target: Leucine-rich repeat serine/threonine-protein kinase 2 (Mus musculus) (UniProt Q5S006); assay: In vivo inhibition of LRRK2 in C57Bl/6 mouse kidney assessed as total LRRK2 protein level at 30 to 120 mg/kg administered for 11 days and measured after 24 hrs by Western blotting analysis; type: functional, organism-based; settings: dose 30-120 mg/kg, time 11.0 day
Procedure, shortened: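 Same 11-day in-diet design in male C57Bl/6 mice: 3-120 mg/kg/day or untreated diet, killed 4, 8 or 24 h after dark-cycle onset, n = 5 per group. Kidneys dissected for Western blot of pSer935 and total LRRK2, with total LRRK2 detected by MJFF-2 antibody.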

[4] = system: Mus musculus; assay: Effect on body weight in MitoPark mouse at 30 mg/kg administered for 15 weeks; type: functional, organism-based
Procedure, shortened: (§2)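 MitoPark mice, 5 weeks old, were allocated by baseline 60-min LMA to untreated diet or diet targeting 30 mg/kg/day (reformulated every 3 weeks). Wild-type littermates received vehicle diet. Body weight and food intake were recorded weekly. 60-min LMA (distance, rearing) was run at 8, 11, 14 and 17 weeks of age.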

[5] = biological target: Leucine-rich repeat serine/threonine-protein kinase 2 (Mus musculus) (UniProt Q5S006); assay: In vivo inhibition of LRRK2 in MitoPark mouse assessed as reduction in pSer935 LRRK2 at 30 mg/kg administered for 15 weeks and measured after 24 hrs by Western blotting analysis relative to control; type: functional, organism-based
Procedure, shortened: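 MitoPark mice fed diet targeted to 30 mg/kg/day, or untreated diet, from 5 weeks of age. Cortex collected after 3, 9 or 15 weeks of treatment, n = 10 per group. Blots probed for pSer935 LRRK2, total LRRK2 (MJFF-2 antibody) and GAPDH. pSer935 reported relative to vehicle-diet MitoPark mice.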

[6] = system: Mus musculus; assay: Effect on behavioral phenotype in 8 weeks old MitoPark mouse assessed as locomotor activity at 30 mg/kg/day administered for 3 weeks and measured after 60 mins by truScan photo beam activity system analysis; type: functional, organism-based; procedure, shortened: as §2
[7] = biological target: Dual specificity protein kinase CLK4 (Homo sapiens, UniProt Q9HAZ1); assay: Inhibition of CLK4 (unknown origin)
[8] = system: Mus musculus; assay: Effect on behavioral changes in 8 weeks old MitoPark mouse striatum assessed as dopamine level at 30 mg/kg/day administered for 3 weeks by HPLC analysis; type: functional; procedure, shortened: as §1
[9] = biological target: T1, Mitogen-activated protein kinase kinase kinase 5 (Homo sapiens, UniProt Q99683); assay: Inhibition of MAP3K5 (unknown origin)
T1 sequence (Q99683 whole entry): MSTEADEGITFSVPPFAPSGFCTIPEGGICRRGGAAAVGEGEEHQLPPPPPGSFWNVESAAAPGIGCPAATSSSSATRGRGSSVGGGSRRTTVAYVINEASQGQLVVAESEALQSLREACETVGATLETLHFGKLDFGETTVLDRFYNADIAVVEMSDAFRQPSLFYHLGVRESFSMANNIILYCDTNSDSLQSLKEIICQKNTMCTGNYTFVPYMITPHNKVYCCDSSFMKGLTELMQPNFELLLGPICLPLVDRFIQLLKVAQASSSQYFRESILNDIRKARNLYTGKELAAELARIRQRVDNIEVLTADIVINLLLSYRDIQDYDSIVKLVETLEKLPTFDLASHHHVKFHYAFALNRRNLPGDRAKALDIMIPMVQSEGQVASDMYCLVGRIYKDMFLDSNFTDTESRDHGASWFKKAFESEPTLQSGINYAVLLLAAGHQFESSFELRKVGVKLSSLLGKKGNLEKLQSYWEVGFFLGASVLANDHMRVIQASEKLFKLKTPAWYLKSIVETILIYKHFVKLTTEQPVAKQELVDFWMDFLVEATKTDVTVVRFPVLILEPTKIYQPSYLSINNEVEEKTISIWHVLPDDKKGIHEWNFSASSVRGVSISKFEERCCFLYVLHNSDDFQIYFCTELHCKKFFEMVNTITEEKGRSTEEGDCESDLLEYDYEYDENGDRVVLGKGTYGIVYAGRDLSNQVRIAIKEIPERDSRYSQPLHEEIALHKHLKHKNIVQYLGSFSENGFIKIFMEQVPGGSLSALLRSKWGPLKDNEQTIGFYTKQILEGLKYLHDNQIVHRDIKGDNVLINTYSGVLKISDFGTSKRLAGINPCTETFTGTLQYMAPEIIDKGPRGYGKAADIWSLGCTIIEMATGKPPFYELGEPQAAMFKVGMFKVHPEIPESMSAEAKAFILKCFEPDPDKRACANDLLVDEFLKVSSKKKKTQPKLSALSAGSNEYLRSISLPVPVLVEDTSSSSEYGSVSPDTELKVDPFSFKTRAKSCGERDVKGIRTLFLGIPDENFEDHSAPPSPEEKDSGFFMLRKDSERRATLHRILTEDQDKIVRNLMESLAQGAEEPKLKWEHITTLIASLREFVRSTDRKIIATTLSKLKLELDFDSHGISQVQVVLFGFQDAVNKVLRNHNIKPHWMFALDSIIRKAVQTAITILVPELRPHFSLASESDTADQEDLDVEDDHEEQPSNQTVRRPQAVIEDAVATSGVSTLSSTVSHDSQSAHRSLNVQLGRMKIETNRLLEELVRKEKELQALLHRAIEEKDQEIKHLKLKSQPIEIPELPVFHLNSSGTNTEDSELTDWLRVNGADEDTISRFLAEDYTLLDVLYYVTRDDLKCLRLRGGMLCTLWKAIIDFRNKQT

[10] = MRT in C57Bl/6 mouse at 10 mg/kg, po measured after 480 mins by LC-MS/MS analysis; type: ADME, organism-based; settings: in vivo
Procedure, shortened: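 Male C57Bl/6 mice (20-25 g) given a single IV dose (2 mg/kg) or oral dose (10 mg/kg). Blood was sampled at 5, 15, 30, 60, 120, 240, 360 and 480 min and plasma prepared by centrifugation. Plasma drug levels were measured by LC/MS/MS. Values are mean (CV%), N=3.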

[11] = Unbound brain concentration in C57Bl/6 mouse at 10 mg/kg, po administered for 1 hr; type: ADME, organism-based; settings: in vivo
[12] = biological target: Leucine-rich repeat serine/threonine-protein kinase 2 (Mus musculus) (UniProt Q5S006); assay: In vivo inhibition of LRRK2 in C57Bl/6 mouse brain assessed as reduction in pSer935 LRRK2 at 30 mg/kg administered for 11 days and measured for 4 to 24 hrs by Western blotting analysis; type: functional, organism-based; settings: time 11.0 day
Procedure, shortened: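 Male C57Bl/6 mice, singly housed on a reversed light cycle. Fed drug diet targeted to 3, 10, 30, 60 or 120 mg/kg/day (assuming 3 g/day intake), or untreated diet, for 11 days. Killed 4, 8 or 24 h after dark-cycle onset, n = 5 per group. Cortex immunoblotted for pSer935/total LRRK2 and total LRRK2/GAPDH. Total LRRK2 detected with MJFF2 antibody.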

Chain of Leucine-rich repeat serine/threonine-protein kinase 2 (Mus musculus) (Q5S006 whole entry): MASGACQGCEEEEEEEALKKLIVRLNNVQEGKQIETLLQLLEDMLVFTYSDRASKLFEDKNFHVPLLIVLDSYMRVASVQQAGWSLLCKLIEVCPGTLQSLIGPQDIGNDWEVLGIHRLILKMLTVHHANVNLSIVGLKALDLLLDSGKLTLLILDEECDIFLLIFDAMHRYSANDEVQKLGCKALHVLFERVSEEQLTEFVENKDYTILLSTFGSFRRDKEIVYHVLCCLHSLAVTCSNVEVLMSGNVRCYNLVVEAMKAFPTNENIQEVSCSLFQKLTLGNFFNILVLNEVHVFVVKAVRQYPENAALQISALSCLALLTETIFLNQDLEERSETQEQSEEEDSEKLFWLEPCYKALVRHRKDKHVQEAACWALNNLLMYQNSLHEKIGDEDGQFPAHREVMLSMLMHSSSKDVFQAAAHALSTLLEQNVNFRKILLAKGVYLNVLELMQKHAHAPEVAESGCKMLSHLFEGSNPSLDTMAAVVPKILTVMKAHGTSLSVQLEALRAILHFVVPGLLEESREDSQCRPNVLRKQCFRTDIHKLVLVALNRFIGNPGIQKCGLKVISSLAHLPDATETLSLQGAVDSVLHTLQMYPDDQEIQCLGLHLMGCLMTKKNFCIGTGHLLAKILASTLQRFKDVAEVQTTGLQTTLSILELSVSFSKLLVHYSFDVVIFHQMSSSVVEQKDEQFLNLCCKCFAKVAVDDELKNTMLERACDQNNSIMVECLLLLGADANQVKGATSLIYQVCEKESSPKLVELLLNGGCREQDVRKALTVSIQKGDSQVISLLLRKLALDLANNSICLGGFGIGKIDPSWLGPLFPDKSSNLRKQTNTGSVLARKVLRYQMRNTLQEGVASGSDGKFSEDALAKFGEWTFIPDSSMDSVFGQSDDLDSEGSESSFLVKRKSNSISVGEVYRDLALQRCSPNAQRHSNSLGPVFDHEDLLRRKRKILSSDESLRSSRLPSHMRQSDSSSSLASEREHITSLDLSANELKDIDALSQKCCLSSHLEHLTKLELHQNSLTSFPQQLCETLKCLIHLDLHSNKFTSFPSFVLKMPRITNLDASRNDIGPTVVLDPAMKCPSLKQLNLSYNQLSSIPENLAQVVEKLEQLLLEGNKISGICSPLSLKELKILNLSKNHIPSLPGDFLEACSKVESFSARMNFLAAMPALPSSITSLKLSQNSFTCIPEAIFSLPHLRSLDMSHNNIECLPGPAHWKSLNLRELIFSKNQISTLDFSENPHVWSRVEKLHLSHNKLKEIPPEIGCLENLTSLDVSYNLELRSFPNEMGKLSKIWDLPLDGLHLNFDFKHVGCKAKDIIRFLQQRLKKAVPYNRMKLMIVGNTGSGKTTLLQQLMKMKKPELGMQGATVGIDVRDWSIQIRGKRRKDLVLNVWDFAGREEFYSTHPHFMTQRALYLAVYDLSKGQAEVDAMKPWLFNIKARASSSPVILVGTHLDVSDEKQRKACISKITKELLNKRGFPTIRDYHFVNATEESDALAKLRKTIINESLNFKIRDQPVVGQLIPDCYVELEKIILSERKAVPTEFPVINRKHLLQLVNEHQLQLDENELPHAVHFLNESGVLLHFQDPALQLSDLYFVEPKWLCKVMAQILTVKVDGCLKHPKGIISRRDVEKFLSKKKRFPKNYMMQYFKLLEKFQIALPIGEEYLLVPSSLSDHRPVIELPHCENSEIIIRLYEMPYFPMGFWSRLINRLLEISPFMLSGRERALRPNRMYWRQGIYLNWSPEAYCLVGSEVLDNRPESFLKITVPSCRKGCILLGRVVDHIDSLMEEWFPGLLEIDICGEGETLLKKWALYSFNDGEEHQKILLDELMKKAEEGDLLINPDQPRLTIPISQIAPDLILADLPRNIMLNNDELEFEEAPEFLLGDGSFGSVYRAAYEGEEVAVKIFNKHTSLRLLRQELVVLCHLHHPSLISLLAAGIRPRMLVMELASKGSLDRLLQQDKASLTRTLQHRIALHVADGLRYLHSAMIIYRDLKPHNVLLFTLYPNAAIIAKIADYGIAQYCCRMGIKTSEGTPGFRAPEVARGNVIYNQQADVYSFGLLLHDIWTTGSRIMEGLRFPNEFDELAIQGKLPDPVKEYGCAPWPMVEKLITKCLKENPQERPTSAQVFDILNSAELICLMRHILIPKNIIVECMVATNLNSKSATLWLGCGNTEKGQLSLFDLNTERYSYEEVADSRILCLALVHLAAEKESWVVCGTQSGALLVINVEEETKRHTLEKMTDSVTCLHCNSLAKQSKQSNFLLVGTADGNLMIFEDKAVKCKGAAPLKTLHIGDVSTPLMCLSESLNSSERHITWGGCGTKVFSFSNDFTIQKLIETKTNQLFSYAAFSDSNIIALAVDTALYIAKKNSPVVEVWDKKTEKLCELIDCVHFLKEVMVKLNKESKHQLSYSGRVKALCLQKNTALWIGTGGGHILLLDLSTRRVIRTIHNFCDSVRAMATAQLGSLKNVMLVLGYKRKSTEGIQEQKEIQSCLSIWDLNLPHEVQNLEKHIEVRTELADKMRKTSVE
Chain of Dual specificity protein kinase CLK4 (Q9HAZ1 whole entry): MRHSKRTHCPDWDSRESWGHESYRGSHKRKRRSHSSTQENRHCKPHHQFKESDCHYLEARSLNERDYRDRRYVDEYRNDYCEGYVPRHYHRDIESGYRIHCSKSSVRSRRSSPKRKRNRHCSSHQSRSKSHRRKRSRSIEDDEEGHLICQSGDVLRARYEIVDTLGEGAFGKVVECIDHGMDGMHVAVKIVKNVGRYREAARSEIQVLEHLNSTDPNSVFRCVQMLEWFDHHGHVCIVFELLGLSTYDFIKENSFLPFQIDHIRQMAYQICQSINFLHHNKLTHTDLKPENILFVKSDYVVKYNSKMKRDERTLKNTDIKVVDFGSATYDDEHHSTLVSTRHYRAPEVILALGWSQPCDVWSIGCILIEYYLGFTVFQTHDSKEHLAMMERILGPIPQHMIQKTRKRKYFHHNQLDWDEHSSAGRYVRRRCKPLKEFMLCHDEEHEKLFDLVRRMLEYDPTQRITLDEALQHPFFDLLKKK

- fraction unbound [1]: 0.008
- inhibition [3]: Active
- inhibition [5]: > 90%
- IC50 [7]: 225 nM
- IC50 [9]: 428 nM
- MRT [10]: 11 h
- Drug uptake(free) [11]: 25.4 nM
- inhibition [12]: Active
SMILES: C[C@@H]1CN(c2cc(-c3n[nH]c4ccc(OC5(C)CC5)cc34)ncn2)C[C@H](C)O1 [MLi-2]
- Activity [2]: 323.7 ng/g
- Activity [4]: inactive
- Activity [6]: Active
- Activity [8]: 1114 ng/g
